In ChEMBL document CHEMBL1154616, “Synthesis and antitumor activity studies of some new fused 1,2,4-triazole derivatives carrying 2,4-dichloro-5-fluorophenyl moiety” (Eur J Med Chem, 2009) one finds GI50 data, which are given here for 1 molecule.

The structures appear in SMILES notation. Some results are limits rather than exact numbers.

Type in all cases: functional
One assay deals with SF-295. The assay can be described thus: Anticancer activity against human SF295 cells after 48 hrs by sulforhodamine B assay. To be noted: SF-295, 48 h. Put shortly: (§1)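 Full 60-cell-line panel, compounds tested over a five-log dose range. Cells are preincubated on microtiter plates, the agent is added, and cultures run 48 h. The end point is sulphorhodamine B protein staining. GI50 is taken as the concentration giving 50% growth inhibition relative to untreated control cells.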
(Sulforhodamine B stains cellular protein and so reports cell mass.)

The subject of a further assay is ACHN. The assay is described as follows: Anticancer activity against human ACHN cells after 48 hrs by sulforhodamine B assay. Put shortly: as §1
A further assay has as its system NCI-H522. The assay is described as follows: Anticancer activity against human NCI-H522 cells after 48 hrs by sulforhodamine B assay. To be noted: NCI-H522, 48 h. A digest of the protocol:
as §1

For another assay, the system named is SW-620. The assay can be described thus: Anticancer activity against human SW620 cells after 48 hrs by sulforhodamine B assay. To be noted: SW-620, 48 h. Put shortly:
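Cells from the 60-line full panel are preincubated on microtiter plates, then treated across a five-log dose range for 48 h. Growth is read with the protein-binding dye sulforhodamine B. GI50 is the concentration giving 50% growth inhibition relative to untreated control cells.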

The subject of a further assay is M14. The assay is described as follows: Anticancer activity against human M14 cells after 48 hrs by sulforhodamine B assay. To be noted: M14, 48 h. Put shortly:
as §1

The next assay has as its system HCT-116. The assay is described as follows: Anticancer activity against human HCT116 cells after 48 hrs by sulforhodamine B assay. As to conditions: HCT-116, 48 h. Put shortly: as §1
The test system of a further assay is RXF 393. The assay is described as follows: Anticancer activity against human RXF393 cells after 48 hrs by sulforhodamine B assay. To be noted: RXF 393, 48 h. Put shortly: as §1
Another assay relates to OVCAR-5. The assay can be described thus: Anticancer activity against human OVCAR5 cells after 48 hrs by sulforhodamine B assay. As to conditions: OVCAR-5, 48 h. Put shortly: as §1
The next assay concerns CCRF-CEM. The assay can be described thus: Anticancer activity against human CCRF-CEM cells after 48 hrs by sulforhodamine B assay. A digest of the protocol:
as §1

A further assay concerns 786-0. The assay is described as follows: Anticancer activity against human 786-0 cells after 48 hrs by sulforhodamine B assay. To be noted: 786-0, 48 h. A digest of the protocol:
as §1

The test system of another assay is KM12. The assay is described as follows: Anticancer activity against human KM12 cells after 48 hrs by sulforhodamine B assay. To be noted: KM12, 48 h. A digest of the protocol: as §1
The next assay concerns MDA-MB-231. The assay is described as follows: Anticancer activity against human MDA-MB-231 cells after 48 hrs by sulforhodamine B assay. To be noted: MDA-MB-231, 48 h. A digest of the protocol:
as §1

For the next assay, the system named is SK-MEL-28. The assay is described as follows: Anticancer activity against human SK-MEL-28 cells after 48 hrs by sulforhodamine B assay. As to conditions: SK-MEL-28, 48 h. A digest of the protocol: as §1
A further assay deals with NCI-H23. The assay can be described thus: Anticancer activity against human NCI-H23 cells after 48 hrs by sulforhodamine B assay. To be noted: NCI-H23, 48 h. Put shortly:
as §1

Usually GI50 stands for the concentration giving 50% growth inhibition. Regarding `Fc1cc(-c2nnc3n2N=C(c2ccc(Cl)cc2Cl)CS3)c(Cl)cc1Cl`, the GI50 was 36.4 µM with SF-295; 66.6 µM with ACHN; 50.8 µM in the assay on NCI-H522; 36.8 µM with SW-620; 37.5 µM in the assay on M14; 25.4 µM with HCT-116. For the same molecule, the concentration for 50% growth inhibition (GI50) with RXF 393 was 51 µM; with OVCAR-5, above 100 µM; in the assay with CCRF-CEM, 27.6 µM; in the assay on 786-0, 47.1 µM; with KM12 it was 41.9 µM; in the assay on MDA-MB-231 it was 33.7 µM. The GI50 is 40.2 µM in the assay with SK-MEL-28 and 82.5 µM in the assay on NCI-H23.
